Test [1] in a line: Her2 expression decrease, cell viability multiplex – SKBR3 breast tumor cells, AlphaScreen, ATP viability, primary screen (AID 461;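 active means Her2 level under about 52% in both replicate screens, with viability over 70% of control, limit read from the data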;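 on Her2 level: lower value means less Her2 protein in the cells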;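 on viability: percent of carrier control wells set as 100% viability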). Particulars: SKBR3 Her2 protein level, 18-24 h, measured here: SKBR3 viability, ATP luminescence, at 10 µM. On the technique in general: Alpha assays give light when donor and acceptor beads are brought close together.
The target of test [2] is Receptor tyrosine-protein kinase erbB-2 (Homo sapiens) (UniProt P04626). Described as above. Particulars: 18-24 h, at 10 µM, stronger effect = lower value.
Sequence of Receptor tyrosine-protein kinase erbB-2 (Homo sapiens) (P04626 whole entry, looked up): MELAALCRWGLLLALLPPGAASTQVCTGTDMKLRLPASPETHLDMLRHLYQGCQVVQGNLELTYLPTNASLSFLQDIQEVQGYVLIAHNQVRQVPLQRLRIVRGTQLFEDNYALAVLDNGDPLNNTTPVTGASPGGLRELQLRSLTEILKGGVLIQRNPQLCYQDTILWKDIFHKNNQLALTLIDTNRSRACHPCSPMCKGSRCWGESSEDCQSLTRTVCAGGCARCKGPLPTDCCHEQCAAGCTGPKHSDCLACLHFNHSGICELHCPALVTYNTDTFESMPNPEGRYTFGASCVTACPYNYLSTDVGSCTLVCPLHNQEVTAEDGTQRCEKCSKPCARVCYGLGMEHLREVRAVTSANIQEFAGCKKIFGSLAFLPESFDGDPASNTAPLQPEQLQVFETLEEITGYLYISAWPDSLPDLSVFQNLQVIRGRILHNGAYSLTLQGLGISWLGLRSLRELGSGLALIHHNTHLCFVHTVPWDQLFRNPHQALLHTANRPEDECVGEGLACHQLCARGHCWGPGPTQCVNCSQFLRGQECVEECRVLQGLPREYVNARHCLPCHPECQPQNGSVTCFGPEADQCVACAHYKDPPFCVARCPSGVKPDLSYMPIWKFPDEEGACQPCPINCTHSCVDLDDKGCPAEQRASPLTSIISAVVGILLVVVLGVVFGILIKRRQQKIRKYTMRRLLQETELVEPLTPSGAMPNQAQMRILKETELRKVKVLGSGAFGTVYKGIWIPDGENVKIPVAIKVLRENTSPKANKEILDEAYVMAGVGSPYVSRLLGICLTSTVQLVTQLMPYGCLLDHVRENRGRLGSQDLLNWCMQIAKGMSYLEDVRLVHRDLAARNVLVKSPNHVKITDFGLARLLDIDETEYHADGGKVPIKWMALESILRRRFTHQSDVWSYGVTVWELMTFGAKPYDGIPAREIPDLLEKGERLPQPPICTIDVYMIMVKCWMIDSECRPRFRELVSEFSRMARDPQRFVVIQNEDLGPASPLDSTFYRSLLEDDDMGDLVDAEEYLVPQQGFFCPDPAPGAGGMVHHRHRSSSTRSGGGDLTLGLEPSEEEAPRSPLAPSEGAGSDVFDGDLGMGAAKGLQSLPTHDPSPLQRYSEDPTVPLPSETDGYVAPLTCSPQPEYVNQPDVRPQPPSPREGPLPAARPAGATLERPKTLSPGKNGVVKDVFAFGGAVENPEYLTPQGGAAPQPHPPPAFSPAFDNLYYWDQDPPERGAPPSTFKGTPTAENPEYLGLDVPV
Test [3] can be described thus: reduced viability of SK-BR-3 breast cancer cells – cell-based, 24 h, human, pilot screen (AID 572;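 active means viability at or below 10% of carrier control in both of two separate runs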;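 further: compound exposure lasted between 18 and 24 h rather than exactly 24 h; 100% = carrier-treated control wells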). Conditions: SK-BR-3 viability, CellTiter-Glo luminescence, at 10 µM, stronger effect = lower value.
Test [4] is described as follows: HUVEC growth inhibition – cell-based, human, primary screen (AID 575).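 Further: 100% = median of untreated cell wells with 0.1% DMSO on each plate.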 Conditions: HUVEC proliferation, CellTiter-Glo luminescence, 72 h; at 10 µM; stronger effect = lower value. A digest of the protocol:
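Assay system: primary human umbilical vein endothelial cells / Buffer or medium: endothelial basal medium with 2% FBS plus growth supplements / Compound dosing: one dose, 10 µM final, 0.1% DMSO / Timing: 72 h treatment at 37 °C / Signal: CTG luminescence / Benchmarks: 32 DMSO-only cell-control wells (high), 32 MePR drug-control wells (low) per plate / Plate: collagen-coated 384-well format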
(ATP-based viability assays read luminescence as a measure of living cells.)

A short description of test [5]: H69AR cell proliferation blockers – human, duplicate replicates, primary screen (AID 580;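 active means viability at or under a set limit in both replicates, limit being median viability minus 3 SD, cut at about 48% in these data, passing the limit was not always enough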;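 further: 100% = mean luminescence of untreated wells and 0% = no signal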). Conditions: H69AR lung tumor cells viability, ATP luminescence, 72 h; at 10 µM; stronger effect = lower value.
Test [6] can be described thus: MRP1 drug-resistance reversers in H69AR cells – cell-based, doxorubicin co-treatment, pilot screen (AID 601;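 active means viability loss from added drug above about 55%, and viability with drug at most 40%, in both replicates, limit read from the data, passing the limit was not always enough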). Particulars: CellTiter-Glo, 72 h, at 10 µM; for differential viability (reversal): stronger effect = higher value.
Test [7] is described as follows: yeast transport mutant growth inhibition pilot in 384-well plates, post-Golgi transport modulator project (AID 636; in the data active means inhibition above about 31%). Conditions: absorbance 615 nm, about 18 h, stronger effect = higher value.
Test [8] can be described thus: growth suppression of yeast trafficking mutant, preliminary HTS, modulators of trafficking downstream of Golgi apparatus project, 1536-format plate, OD 615 nm (AID 637; in the data active means inhibition above about 30%). Particulars: yeast transport mutant growth, absorbance 615 nm, 18 h; stronger effect = higher value.
Setting [9] is: H69AR cells + 2 uM doxorubicin, measured here: viability with 2 uM doxorubicin, stronger effect = lower value.
[10] abbreviates: H69AR cells, compound alone cytotoxicity.

SMILES strings stand for the structures. Active and inactive are the calls of the source.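 How the source made its calls, unless noted: active means viability at or below 30% in both replicate assays; inconclusive means viability at or below 30% in just one of the two assays; inactive means the rest.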

The values that follow come from PubChem BioAssay.

Take `Nc1c(Sc2ccccc2)c(=O)[nH]c(=O)n1Cc1ccccc1`: the viability in test [1] was 90.5%; in test [3] it was 90.5% (inactive); in test [4], 109% (inactive); in test [5], 102% (inactive); in test [6] (setting [9]) it was 93.2%; in test [6] (setting [10]), 102%. Besides, the Her2 level in test [2] was 104% (inactive). Also, in test [6] (H69AR cells + 2 uM doxorubicin), the differential viability (reversal) is 8.38% (inactive). The inhibition in test [7] was -5.14% (inactive); in test [8], -6% (inactive).
With `C=CCc1c(C)nc(SC)nc1Nc1ccc(C(=O)O)cc1`, the viability is 106% in test [1]; 106% (inactive) in test [3]; 84.2% (inactive) in test [4]; 86.9% (inactive) in test [5]; 85.7% in test [6] (setting [9]); 86.9% in test [6] (setting [10]). The Her2 level in test [2] was 74.5% (inactive). Moreover, the differential viability (reversal) in test [6] (H69AR cells + 2 uM doxorubicin) is 1.22% (inactive). Moreover, the inhibition was -6.89% (inactive) in test [7] and 3.28% (inactive) in test [8].
As to `O=S(=O)(Nc1cccnc1)c1cc(Cl)ccc1Cl`, the viability was 77.5% in test [1]; 77.5% (inactive) in test [3]; 92.2% (inactive) in test [4]; 82.8% (inactive) in test [5]; 87.7% in test [6] (setting [9]); 82.8% in test [6] (setting [10]). Besides, in test [2], the Her2 level was 96% (inactive). Besides, the differential viability (reversal) in test [6] (H69AR cells + 2 uM doxorubicin) is -4.94% (inactive). In addition, the inhibition in test [7] is -1.03% (inactive); in test [8] it was -3% (inactive).
For the molecule `O=C(OCC#CCSc1nnc(-c2ccncc2)o1)c1cccs1`, the viability in test [1] was 118%; in test [3] it was 118% (inactive); in test [4], 88.2% (inactive); in test [5] it was 82% (inactive); in test [6] (setting [9]) it was 83.3%; in test [6] (setting [10]), 82%. The Her2 level in test [2] is 102% (inactive). In test [6] (H69AR cells + 2 uM doxorubicin), the differential viability (reversal) was -1.25% (inactive). The values for the inhibition in test [7] and in test [8] were -4.67% (inactive) and 1.43% (inactive), respectively.
As for `C=CCOc1cccc(C2/C(=C(\O)c3ccc(F)cc3)C(=O)C(=O)N2CCN(C)C)c1` (stereo not given), the viability in test [1] is 96.5%; in test [3] it was 96.5% (inactive); in test [4], 98% (inactive); in test [5] it was 105% (inactive); in test [6] (setting [9]), 94.6%; in test [6] (setting [10]) it was 105%. In addition, in test [2], the Her2 level is 97.5% (inactive). Besides, the differential viability (reversal) in test [6] (H69AR cells + 2 uM doxorubicin) was 10.4% (inactive). For the same molecule, the inhibition in test [7] is -2.11% (inactive); in test [8] it was 0.98% (inactive).
For `O=C(Cn1nnc(-c2cc(Cl)ccc2-n2cnnn2)n1)N1CCCc2ccccc21`, the viability in test [1] was 116%; in test [3] it was 116% (inactive); in test [4], 95.7% (inactive); in test [5] it was 96.4% (inactive); in test [6] (setting [9]) it was 87%; in test [6] (setting [10]), 96.4%. In addition, the Her2 level in test [2] was 99.5% (inactive). Also, in test [6] (H69AR cells + 2 uM doxorubicin), the differential viability (reversal) is 9.45% (inactive). The results for the inhibition in test [7] and in test [8] were -2.47% (inactive) and 10.8% (inactive), respectively.
Consider `CCN(CC)CCCNS(=O)(=O)c1ccc(OC)cc1`, for which the viability was 114% in test [1]; 114% (inactive) in test [3]; 103% (inactive) in test [4]; 90.3% (inactive) in test [5]; 98.9% in test [6] (setting [9]); 90.3% in test [6] (setting [10]). For the same molecule, the Her2 level in test [2] is 89% (inactive). Further, the differential viability (reversal) in test [6] (H69AR cells + 2 uM doxorubicin) is -8.58% (inactive). Moreover, the inhibition in test [7] was -5.32% (inactive); in test [8], -2.3% (inactive).
Regarding `CCCOc1ccccc1NC(=O)c1c(-c2ccccc2)noc1C`, the viability in test [1] was 84.5%; in test [3] it was 84.5% (inactive); in test [4], 79.7% (inactive); in test [5] it was 89% (inactive); in test [6] (setting [9]) it was 82%; in test [6] (setting [10]) it was 89%. In test [2], the Her2 level was 92% (inactive). Further, the differential viability (reversal) in test [6] (H69AR cells + 2 uM doxorubicin) was 7.04% (inactive). For the same molecule, the figures for the inhibition in test [7] and in test [8] were 1.67% (inactive) and 5% (inactive), respectively.
With `CCOC(=O)C1CCCN(CCCc2ccccc2)C1` (stereo not given), the viability in test [1] is 104%; in test [3], 104% (inactive); in test [4] it was 105% (inactive); in test [5], 90.8% (inactive); in test [6] (setting [9]) it was 87.6%; in test [6] (setting [10]) it was 90.8%. The Her2 level in test [2] was 91% (inactive). Besides, the differential viability (reversal) in test [6] (H69AR cells + 2 uM doxorubicin) is 3.21% (inactive). Further, the inhibition in test [7] was -5.47% (inactive); in test [8], -1.9% (inactive).
For `COC(=O)C1(C)NC(c2ccco2)C2C(=O)N(c3ccc(C)cc3)C(=O)C21` (stereo not given), the viability was 106% in test [1]; 106% (inactive) in test [3]; 96.6% (inactive) in test [4]; 91.5% (inactive) in test [5]; 94.5% in test [6] (setting [9]); 91.5% in test [6] (setting [10]). Also, the Her2 level in test [2] is 95% (inactive). In test [6] (H69AR cells + 2 uM doxorubicin), the differential viability (reversal) was -3% (inactive). For the same molecule, the inhibition is -5.27% (inactive) in test [7] and -3.83% (inactive) in test [8].
Consider `Cc1ccc(NCc2nnc(SCC(=O)N3CCCCC3)n2CC2CCCO2)c(C)c1` (stereo not given), for which the viability in test [1] is 94.5%; in test [3], 94.5% (inactive); in test [4], 106% (inactive); in test [5] it was 88.7% (inactive); in test [6] (setting [9]) it was 87%; in test [6] (setting [10]) it was 88.7%. The Her2 level in test [2] is 99% (inactive). For the same molecule, the differential viability (reversal) in test [6] (H69AR cells + 2 uM doxorubicin) was 1.68% (inactive). Moreover, the inhibition in test [7] is -6.8% (inactive); in test [8] it was 1.13% (inactive).
`c1ccn2c(SCc3cn4ccsc4n3)nnc2c1`: the viability in test [1] was 104%; in test [3], 104% (inactive); in test [4] it was 104% (inactive); in test [5], 110% (inactive); in test [6] (setting [9]) it was 95.7%; in test [6] (setting [10]), 110%. The Her2 level in test [2] is 93.5% (inactive). In addition, the differential viability (reversal) in test [6] (H69AR cells + 2 uM doxorubicin) is 14% (inactive). The results for the inhibition in test [7] and in test [8] were -8.49% (inactive) and 3.49% (inactive), respectively.
With `CCc1ccc2c(CN(CC)Cc3nc4ccccc4c(=O)[nH]3)cc(=O)oc2c1`, the viability in test [1] was 86%; in test [3] it was 86% (inactive); in test [4], 75.4% (inactive); in test [5], 67.9% (inactive); in test [6] (setting [9]), 31.7%; in test [6] (setting [10]) it was 67.9%. In test [2], the Her2 level is 73.5% (inactive). Further, the differential viability (reversal) in test [6] (H69AR cells + 2 uM doxorubicin) is 36.3% (inactive). Besides, the inhibition in test [7] was -1.32% (inactive); in test [8], -7.27% (inactive).
With `COc1ccc(OCCOC(=O)c2cccs2)cc1`, the viability in test [1] is 97.5%; in test [3], 97.5% (inactive); in test [4] it was 111% (inactive); in test [5] it was 109% (inactive); in test [6] (setting [9]) it was 89.5%; in test [6] (setting [10]), 109%. Moreover, in test [2], the Her2 level is 92% (inactive). Also, the differential viability (reversal) in test [6] (H69AR cells + 2 uM doxorubicin) was 19% (inactive). Further, the inhibition in test [7] was -6.22% (inactive); in test [8] it was 5.24% (inactive).

The viability is a read-out of living cells in per cent, often relative to untreated cells. The inhibition is the change of the read-out against control, counted positive when it falls.
